B2AR ag: activates human beta-2 adrenergic receptor causing internalization; P07550; Am2.2-beta2AR cells, FAP receptor internalization, flow cytometry; response, % (concentration not given with the values); actives 0.43% (n = 340,000); AID 504454;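 active means response above a set limit, near 3 SD of response in nonfluorescent compounds, cut at about 42% in these data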
Target sequence (P07550 whole entry, looked up): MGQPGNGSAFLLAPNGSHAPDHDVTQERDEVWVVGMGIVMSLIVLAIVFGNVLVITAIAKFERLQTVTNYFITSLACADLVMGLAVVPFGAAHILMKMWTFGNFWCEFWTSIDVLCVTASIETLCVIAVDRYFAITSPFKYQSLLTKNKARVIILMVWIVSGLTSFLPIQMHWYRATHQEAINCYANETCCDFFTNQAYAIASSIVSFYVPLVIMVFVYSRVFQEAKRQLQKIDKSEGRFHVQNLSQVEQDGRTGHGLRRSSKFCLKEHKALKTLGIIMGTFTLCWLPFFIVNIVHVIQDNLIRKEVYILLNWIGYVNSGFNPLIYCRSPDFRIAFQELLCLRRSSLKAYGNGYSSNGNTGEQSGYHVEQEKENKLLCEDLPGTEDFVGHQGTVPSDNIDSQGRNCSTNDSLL
pCIP destab: compounds decreasing mouse p/CIP protein stability; Q05BA5; F442A p/CIP-EGFP cells, EGFP fluorescence, 16 h; decrease of EGFP signal, % at 10 µM; actives 0.01% (n = 290,000);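 active means EGFP signal decrease of at least 30% at 10 µM or well 3 SD below plate mean, unless failing retest; inactive means the rest, including hits failing retest or dose response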
UPR CHOP act: activators of apoptotic arm of unfolded protein response (CHOP); CHO-CHOP luciferase reporter, UPR activation, luminescence; percent of tunicamycin response over DMSO baseline; activation, % at 10 µM; actives 0.34% (n = 330,000); AID 449763;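 active means at 10 µM dose, activation of 40% or more, normalized to positive control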
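Dosing – one dose, 10 µM in 0.5% DMSO · System – CHO-CHOP cells, stable luciferase reporter of PERK-eIF2a-CHOP signalling · Input – 500 cells/well · Control set – tunicamycin 10 µg/mL final as positive, DMSO-only wells as negative · Timing – 6 h compound treatment, 37 °C · Measure – % activation vs tunicamycin · Technique – luminescence read with Steady-Glo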
CHOP inhibitor: blocks CHOP induction under ER stress; AID 2732; CHO-K1 CHOP-promoter luciferase, tunicamycin-induced, 15-18 h; actives 3.8% (n = 220,000); inhibition, % at 10 µM;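 active means compounds that reduced the stress-induced luciferase reporter signal by more than about 70% of percent inhibition, limit read from the data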
XBP1 UPR activ: adaptive UPR (XBP1) activation; CHO-XBP1 luciferase reporter, IRE1-XBP1 UPR activation, luminescence; percent of tunicamycin response, DMSO as zero; activation, % at 20 µM; actives 0.33% (n = 330,000); AID 463104;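 active means versus positive control, 20 µM dose yields 30% or more activation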
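Material: CHO cell line with stable XBP1 luciferase reporter; buffer or medium: F12 medium containing 10% fetal bovine serum; compound: single point, 20 µM final compound, 1% DMSO; incubation: 6 h treatment, 37 °C; measured by: glow luminescence from Steady-Glo reagent; evaluation: activation, % of tunicamycin; control set: tunicamycin high, DMSO low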
Dynein transport: dynein cargo transport inhibition; z-score, hits read low; 3617.4 mouse cells, GR-EGFP nuclear translocation imaging; test concentration mostly 20 µM; stimulated with dexamethasone, 1 µM; stronger effect = lower value; actives 0.47% (n = 220,000);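 active means plate z-score of nuclear minus cytoplasmic receptor signal below a set negative limit, without overly bright fluorescence or cell loss, cut at about -3.5 in these data, passing the limit was not always enough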;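 further: z-score of nuclear minus cytoplasmic ring GR-EGFP intensity difference per well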
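Buffer or medium – tet-free medium with charcoal-stripped serum · Signal – automated 10x imaging of fixed Hoechst-stained cells · Also added – dexamethasone agonist, 1.0 µM final, for 30 min · Incubation – induction 48 h, compound 1 h, agonist 30 min · Read-out – GR-EGFP nuclear translocation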
Dynein inh conf: dynein cargo transport inhibition, confirmation. shares compounds with Dynein transport. 3617.4 GR-EGFP nuclear translocation imaging, dexamethasone-induced. calls only at 20 µM. actives 69% (n = 1,000). AID 463116;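 active means inhibition of receptor movement into the nucleus at or above a set limit in both runs, with normal cell brightness and cell count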;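 further: dexamethasone at 1 µM final in well for 30 min; nuclear minus cytoplasmic GR-EGFP mean intensity difference in channel 2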
Numbers stand for hits; 0 = inactive; ? = inconclusive; - = not tested or not shown; + = active, no number. The full list was thinned out, with hits kept by preference.

SMILES | B2AR ag | pCIP destab | UPR CHOP act | CHOP inhibitor | XBP1 UPR activ | Dynein transport | others
CCOC(=O)c1c(NC(=O)/C=C/C(=O)O)sc(C)c1-c1ccc(Cl)cc1 | 0 | 0 | 0 | 0 | 0 | -8.2 | Dynein inh conf=+
CCn1nc(NS(=O)(=O)c2ccc(NC(C)=O)cc2)c2cc3cccc(C)c3nc21 | 0 | 0 | 0 | - | 0 | -
CN(C)CCNC(=O)c1ccc(Cl)s1 | 0 | 0 | 0 | 0 | 0 | 0
CC(=O)/C=C1/C(=O)Nc2ccccc21 | 0 | 0 | 0 | 0 | 0 | -5.6 | Dynein inh conf=+
Cc1ccc(/C=N/Nc2nncc(-c3ccccc3)n2)o1 | 0 | 0 | 0 | 0 | 0 | 0
Cc1c(Cl)cccc1NC(=O)COc1ccc(S(=O)(=O)N2CCOCC2)cc1 | 0 | 0 | 0 | 0 | 0 | 0
Cc1ccc(OCC(=O)NC(=S)Nc2ccccn2)c(Br)c1 | 0 | 0 | 0 | - | 0 | -
COC(=O)[C@@]1(Cc2ccccc2)[C@@H]2C(=CC(=O)[C@H]2CC(=O)C(=O)N(C)C)CN1C(=O)c1ccccc1 | 0 | 0 | 0 | 0 | 0 | -5.2 | Dynein inh conf=+
CCCCCCC(=O)N(O)C1CC(=O)N(c2ccc(Cl)cc2)C1=O (stereo unspecified) | 0 | 0 | 0 | 0 | 0 | -5.1 | Dynein inh conf=+
Cc1c(Cl)cccc1NC(=S)N1CCN(C(=O)C2CCCO2)CC1 (stereo unspecified) | 0 | 0 | 0 | 0 | 0 | 0
S=c1nc(-c2ccc(Br)cc2)oc2c1CCCC2 | 0 | 0 | 0 | 0 | 0 | 0
Cc1cccc(CS(=O)(=O)c2nnc([C@H](Cc3ccccc3)NC(=O)OC(C)(C)C)o2)c1 | 61 | 0 | 0 | 115 | 0 | -4.9 | Dynein inh conf=0
O=C(N/N=C/c1ccc([N+](=O)[O-])o1)c1cc(-c2ccc(-c3ccccc3)cc2)nc2ccccc12 | 0 | 0 | 0 | 0 | 0 | 0
CCOc1ccc(-n2c(C)c(C(=O)OC)c3cc(O)ccc32)cc1 | 0 | 0 | 0 | 81 | 0 | 0
O=[N+]([O-])c1ccc(Sc2nccn2Cc2ccccc2)c([N+](=O)[O-])c1 | 0 | 0 | 0 | 0 | 0 | -4.6 | Dynein inh conf=+
COCCOC(=O)/C(=C\c1cc(C(C)(C)C)c(O)c(C(C)(C)C)c1)C(C)=O | 0 | 0 | 0 | 0 | 0 | -5.3 | Dynein inh conf=+
CCOC(=O)CCSc1nc(C(C)(C)C)cc(C(F)(F)F)c1C#N | 0 | 0 | 0 | 0 | 0 | 0
O=c1c(Cl)c(NCCCO)cnn1-c1nc2ccccc2[nH]1 | 0 | 0 | 0 | 0 | 0 | -4.2 | Dynein inh conf=+
Cc1ccc(SCCN2CCC(O)CCC2=O)cc1 (stereo unspecified) | 0 | 0 | 0 | - | 0 | -
c1ccc(-c2nn3c(C4CCCCC4)nnc3s2)nc1 | 0 | 0 | 0 | 0 | 0 | 0
COc1ccccc1-[n+]1c(C)cc(/C=C2\Sc3ccccc3N2C)cc1C | 0 | 0 | 0 | 82 | 0 | 0 | Dynein inh conf=+
CC1(C)CC(=O)C2=C(C1)OC(N)=C(C#N)C2C#Cc1ccccc1 (stereo unspecified) | 0 | 0 | 0 | 0 | 0 | -5.4 | Dynein inh conf=+
O=[N+]([O-])c1ccc(Sc2ncccn2)c([N+](=O)[O-])c1 | 0 | 0 | 0 | 0 | 0 | -4.8 | Dynein inh conf=0
Cc1ccc(/C=C/C(=O)NCC2COc3ccccc3O2)o1 (stereo unspecified) | 0 | 0 | 0 | 0 | 0 | -6.6 | Dynein inh conf=+
Nc1c(S(=O)(=O)c2cccs2)c2nc3ccccc3nc2n1Cc1ccccc1 | 0 | 0 | 0 | 0 | 0 | 0
SMILES | B2AR ag | pCIP destab | UPR CHOP act | CHOP inhibitor | XBP1 UPR activ | Dynein transport | others
CC(C)N(C(=O)COC(=O)c1ccccc1C(=O)c1ccc(Cl)c([N+](=O)[O-])c1)C(C)C | 0 | 0 | 0 | 0 | 0 | -3.6 | Dynein inh conf=0
O=C(Nc1ccc(N2CCCC2)c(Cl)c1)c1ccc([N+](=O)[O-])o1 | 0 | 0 | - | 0 | - | -4 | Dynein inh conf=+
O=C(O)c1ccc(NC2=C(Cl)C(=O)c3ccccc3C2=O)cc1 | 96 | 0 | 0 | 0 | 0 | -5.2 | Dynein inh conf=+
CC(C)c1ccc(NC(=O)CSc2nc3ccsc3c(=O)n2CCC(=O)O)cc1 | 0 | 0 | 0 | - | 0 | -
CC(=O)NC1=C(N(C)C2CCS(=O)(=O)C2)C(=O)c2ccccc2C1=O (stereo unspecified) | 0 | 0 | 0 | 75.0 | 0 | 0
CCOc1ccc(Nc2nnc(SCc3nc4ccccc4c(=O)[nH]3)s2)cc1 | 0 | 0 | 0 | 96 | 0 | 0
OC(c1ccc(Cl)cc1)c1nccc2ccccc12 (stereo unspecified) | 0 | 0 | 0 | - | 0 | -
Cc1csc(=O)n1CCC(=O)OCC(=O)c1c(N)n(CC(C)C)c(=O)n(C)c1=O | 0 | - | 0 | - | 0 | -
Cc1ccc(C(=O)NCCN2C3=NC[C@H](Cc4ccc(O)cc4)N3C[C@H]2Cc2ccc(O)cc2)cc1Br | 0 | 0 | 0 | 0 | 0 | 0
Cc1ccc(SC(C)c2nc(-c3ccccc3)no2)cc1 (stereo unspecified) | 0 | 0 | 0 | 72.4 | 0 | 0
O=C(Cn1ccc(=O)[nH]c1=O)Nc1ccc(O)c([N+](=O)[O-])c1 | 0 | - | - | - | - | -
Cc1ccc(C(=O)c2ccc(C(F)(F)F)cc2)cc1 | - | 0 | 0 | 93.3 | 0 | 0
O=C(COc1ccc(/C=C\[N+](=O)[O-])cc1)N1CCOCC1 | 0 | 0 | 0 | 85 | 0 | -5 | Dynein inh conf=+
Cc1ccc(C(=O)OCn2ncc(Cl)c(Cl)c2=O)cc1 | 62 | 0 | 0 | 107 | 0 | -3.8 | Dynein inh conf=+
CCOC(=O)c1sc2nc(C)nc(SC(C)C(=O)NC3CC3)c2c1C (stereo unspecified) | 0 | - | 0 | - | 0 | -
Nc1c(C(=O)c2ccc(Cl)cc2)sc2nsc(SCCN3CCOCC3)c12 | 0 | 0 | 0 | 0 | 0 | 0 | Dynein inh conf=0
O=[N+]([O-])c1ccc(-c2cn3c(n2)CCC3)cc1 | 0 | 0 | 0 | 0 | 0 | 0
COc1ccc(/C=C2\SC(=O)N(CCC(=O)Nc3ccccc3)C2=O)cc1OC | 0 | 0 | 0 | 0 | 0 | 0
O=C1C=C(C2OC(CO)C(O)C2O)C(=O)N1 (stereo unspecified) | 0 | - | - | - | - | -
CCN(CC)S(=O)(=O)c1ccc(OCC(=O)NC(=O)Cc2ccccc2)c([N+](=O)[O-])c1 | 0 | - | 0 | - | 0 | -
COc1cc(/C=C/C(=O)c2ccc(C)c([N+](=O)[O-])c2)cc(OC)c1O | 0 | 0 | 0 | 0 | 0 | -3.8 | Dynein inh conf=?
COc1cccc(NC(=O)[C@H](C)NC(=O)C2CCN(S(=O)(=O)c3ccc(C)cc3)CC2)c1 | 0 | 0 | 0 | 0 | 0 | 0
CCN(C(=O)COC(=O)CCOc1ccc(C(C)(C)C)cc1)c1c(N)n(Cc2ccccc2)c(=O)[nH]c1=O | 0 | - | - | - | - | -
COc1ccc(N2CCN(C(=O)Cc3ccc(Cl)cc3)CC2)cc1 | 0 | 0 | 0 | - | 0 | -
N#CC1=C(N)OC2=C(CC/C2=C\c2ccc(F)cc2)C1c1ccc(F)cc1 (stereo unspecified) | - | 0 | 116.5 | 79.0 | 0 | 0
CCOC(=O)/C(=C/C=C1\Sc2cc(C)c(C)cc2N1CC)C(C)=O | 0 | 0 | - | 94 | - | 0 | Dynein inh conf=0
COc1ccccc1C(=O)Nc1ccc(S(=O)(=O)N2CCC(C)CC2)cc1 | 0 | 0 | 0 | - | 0 | -

Screening results deposited in PubChem BioAssay by several laboratories.
